Bfl-1 A1 inh = inhibitors of the anti-apoptotic protein A1, read as caspase activation; caspase activation, % (test concentration not listed); MEF A1-2A-BIM cells, Caspase-Glo 3/7 luminescence, 3 h; percent of clofoctol response, vehicle zero; 0.066% of 330,000 active;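 active means over half of replicate activation scores above 10%, or exactly half above 10 with the replicate mean above 10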
XBP1 UPR activ = adaptive UPR (XBP1) activation. CHO-XBP1 luciferase reporter, IRE1-XBP1 UPR activation, luminescence; percent of tunicamycin response, DMSO as zero. activation, % at 20 µM. 0.33% of 330,000 active. AID 463104;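 active means versus positive control, 20 µM dose yields 30% or more activation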;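 further: 100% = tunicamycin at 10 µg/mL and 0% = DMSO only wells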
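assay system = CHO-XBP1 luciferase reporter cells | amount = 1000 cells/well | buffer or medium = F12 plus 10% FBS | compound dosing = single point, 20 µM final compound, 1% DMSO | incubation = 16-18 h cell attachment at 37 °C, then 6 h compound exposure | detection = Steady-Glo luminescence read | controls = tunicamycin 10 µg/mL and vehicle-only wells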
CHOP inhibitor = blocks CHOP induction under ER stress; CHO-K1 CHOP-promoter luciferase, tunicamycin-induced, 15-18 h; inhibition, % at 10 µM; 3.8% of 220,000 active; AID 2732;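 active means compounds that reduced the stress-induced luciferase reporter signal by more than about 70% of percent inhibition, limit read from the data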;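 further: 0% = tunicamycin plus vehicle and 100% = wells without tunicamycin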
CHOP UPR activ = apoptotic UPR (CHOP) activation | activation, % at 10 µM | 0.34% of 330,000 active | CHO-CHOP luciferase reporter, luminescence; percent of tunicamycin response over DMSO baseline;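 active means at 10 µM dose, activation of 40% or more, normalized to positive control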;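 further: 100% = tunicamycin at 10 µg/mL and 0% = DMSO alone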
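assay system = CHO CHOP reporter cells | amount = 500 CHO-CHOP cells per well | buffer or medium = F12 with 10% FBS | incubation = 16-18 h cell attachment, then 6 h compound exposure, 37 °C | detection = luminescence read with Steady-Glo | read-out = percent activation relative to tunicamycin control | controls = tunicamycin high control, DMSO low control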
Numbers without * were called inactive; . = not tested or not shown. The full list was thinned out, with hits kept by preference.

SMILES | Bfl-1 A1 inh | XBP1 UPR activ | CHOP inhibitor | CHOP UPR activ
Cc1ccc(-n2ncc3c2CCCC3NC(=O)CSc2ccccn2)cc1C (stereo not given) | -0.5 | -6.1 | . | -0.6
COc1ccc(-c2csc(Nc3ccc(S(=O)(=O)Nc4cc(OC)nc(OC)n4)cc3)n2)cc1 | -0.7 | 0.4 | 88.8* | 2.6
COc1ccc(/C=C/c2nc(N)nc(-c3ccccc3O)n2)cc1 | -0.4 | 2.3 | 78.4* | 1.6
Clc1cccc(Nc2ncnc3c2cnn3-c2ccccc2)c1 | -0.5 | 4.6 | 98.8* | 0.3
Cc1cccc(-n2c(N)c(-c3nc4ccccc4n3C)c3nc4ccccc4nc32)c1 | -0.1 | 0.0 | 49.1 | 1.0
CCCCSc1nc(CCC)cc(=O)[nH]1 | 0.9 | 2.3 | 0.5 | -2.5
Fc1ccc(NC(=S)NC2CCN(Cc3ccccc3)CC2)cc1 | 1.6 | 0.4 | -10.9 | -0.5
Cc1ccc(S(=O)(=O)N2CCOC2CNC(=O)C(=O)NCCN(C)C)cc1 (stereo not given) | 0.1 | -4.6 | . | -0.4
COc1ccc(CCNC(=O)c2cc(-c3ccncc3)nc3c(Cl)cccc23)cc1OC | 1.0 | 0.1 | 12.9 | -1.9
CC/C(O)=C1\C(=O)CCCC1=NCc1nc2ccccc2[nH]1 | 0.6 | -2.2 | 11.7 | 1.6
N#Cc1ccc(CN2CCN(C(=O)CNS(=O)(=O)c3ccc4c(c3)OCCCO4)CC2)cc1 | -0.6 | -4.0 | . | 0.5
Oc1cccc(C(O)CNCc2ccc(-c3ccccc3)cc2)c1 (stereo not given) | 0.0 | 1.8 | 8.8 | 2.5
Cc1cc(C)nc(NS(=O)(=O)c2ccc(NC(=O)C3COc4ccccc4O3)cc2)n1 (stereo not given) | 0.6 | 1.5 | 8.8 | 0.5
CCCN(C(=O)c1c(-c2ccccc2)noc1C)c1c(N)n(Cc2ccccc2)c(=O)[nH]c1=O | 0.0 | 6.9 | . | -1.2
COc1nc(N(C)S(=O)(=O)c2ccc(C)cc2)nc(C)c1Cl | 0.6 | 0.6 | 83.3* | 10.8
O=C(CCCN1C(=O)C(c2ccccc2)Oc2cccnc21)Nc1cccc(F)c1 (stereo not given) | 1.2 | -3.8 | . | -2.4
COc1cc(C(=O)OCC(=O)Nc2c(F)cccc2F)cc(OC)c1C | 0.0 | -4.2 | 93.7* | -1.3
Cc1ccc(C)c(OCC(=O)Nc2nc3ccc([N+](=O)[O-])cc3s2)c1C | 0.0 | 1.1 | 79.5* | -0.7
CCCOP(=O)(OCCC)C(Nc1cccc(C(F)(F)F)c1)c1ccc(C)cc1 (stereo not given) | 0.8 | -2.3 | 90.3* | -1.4
CCOC(=O)C1=C(C)NC(C)=C(C(=O)OCC)C1c1cn(-c2ccccc2)nc1-c1ccco1 | -0.9 | 5.3 | 84.5* | 1.9
CCCN(C(=O)c1ccco1)c1nnc(-c2ccncc2)s1 | -1.1 | 0.5 | 9.0 | -1.2
O=C(CSc1nc(C2CC2)nc2ccccc12)N1CCc2ccccc2C1 | -0.6 | -0.8 | 74.5* | 0.5
CCc1ccc(Cn2nnc(C(=O)Nc3cccc(C)c3)c2N)cc1 | -1.2 | -2.0 | 71.2* | 1.0
CNc1sc(C(=O)c2ccc(F)cc2)c(N)c1-c1nc2ccccc2s1 | 0.0 | 3.9 | 83.8* | 4.3
Cc1ccc(Oc2cc(NC(=O)CCCn3nc([N+](=O)[O-])c(Cl)c3C)cc([N+](=O)[O-])c2)cc1 | 0.1 | -0.9 | 80.7* | 0.9
SMILES | Bfl-1 A1 inh | XBP1 UPR activ | CHOP inhibitor | CHOP UPR activ
CCOc1cc(N2CCOCC2)c(OCC)cc1NC(=O)COc1ncnc2ccccc12 | -1.6 | 1.9 | -4.8 | -0.3
COc1ccc2c(c1)cc(C(=O)N[C@@H](CCSC)C(=O)N1CCC(C(=O)O)CC1)n2C | -0.3 | -0.1 | . | 0.4
CCOC(=O)c1ccc(NC(=O)Nc2ccc(F)cc2)cc1 | -2.3 | 3.0 | 46.6 | 6.5
Cc1nn(CC(=O)Nc2ccc3c(c2)CCC3)c(C)c1[N+](=O)[O-] | -1.8 | -3.2 | . | 3.7
C/C(=C/CCC(C)[C@H]1CC[C@@]2(C)C3=C(CC[C@]12C)[C@@]1(C)CCC(=O)C(C)(C)[C@@H]1CC3)C(=O)O (stereo not given in full) | 0.0 | . | 74.2* | .
CCOc1ncccc1C(=O)OCc1cc(=O)oc2c(C)c(C)ccc12 | . | . | 75.0* | .
COC(=O)c1c(NC(=O)COC(=O)CNC(=O)C2CCCCC2)sc(C)c1C | -0.4 | 2.3 | 77.8* | 0.0
COCCn1c(-c2ccc(OC(F)(F)C(F)C(F)(F)F)cc2)nc2c1c(=O)[nH]c(=O)n2CC(C)C (stereo not given) | 0.6 | -2.4 | 73.3* | -1.6
O=C(Nc1ccc(F)c(Cl)c1)Nc1ccc(Cl)cn1 | 0.6 | -0.3 | 81.0* | 0.8
COc1ccc(S(=O)(=O)NCc2cccnc2)cc1C(=O)Nc1ccccc1 | -0.6 | -2.7 | . | -1.5
CN(C)CCCN(C(=O)c1ccc([N+](=O)[O-])o1)c1nc2cc3c(cc2s1)OCO3 | 0.8 | -2.3 | . | 8.8
Cc1cc(NC(=O)Nc2cccc(C(F)(F)F)c2)no1 | 0.1 | -0.9 | 93.3* | 1.4
CSc1ccc(C2C(C#N)=C(N)Oc3c2ccc(=O)c2c(C)oc(C)c32)cc1 (stereo not given) | 0.0 | -1.0 | 82.7* | -4.5
COc1ccc(Cn2cnc3c(N)c(C)c(C)cc32)cc1 | 0.6 | 0.2 | 5.1 | 3.4
O=S(=O)(c1cc(Cl)cc(Cl)c1)N1CCCC1c1nc2ccccc2s1 (stereo not given) | 0.0 | 0.9 | 70.2* | 0.3
COc1ccc(N=Cc2c(O)n(-c3cccc(C)n3)c(=O)c3ccccc23)cc1 | -0.5 | -2.6 | -8.1 | 2.6
Cc1cc(-c2nnc(SCC(=O)Nc3ccccc3C(F)(F)F)o2)c(C)n1-c1ccccc1 | 0.2 | -6.8 | -0.3 | -1.5
O=S(=O)(c1ccc(Cl)c(C(F)(F)F)c1)N1CCN(c2ccccn2)CC1 | -0.1 | -2.6 | 71.5* | -1.1
COC(=O)c1ccc(N2CCN(S(=O)(=O)c3ccc(C)cc3)CC2)c([N+](=O)[O-])c1 | 0.8 | 0.9 | 75.4* | 6.2
C[C@H](NC(=O)OC(C)(C)C)c1nnc(SCC(=O)Nc2cccc(Cl)c2)o1 | 0.6 | -3.6 | . | 2.1
Oc1nc(Nc2cccc(Cl)c2)sc1/C=C1\C=Nc2ccccc21 | -0.7 | -2.1 | 78.8* | 4.6
CCOC(=O)c1oc2ccccc2c1NC(=O)CN1CCN(C)CC1 | 17.1* | 1.1 | 3.6 | -1.5
CCNC(=O)N(CC)C[C@H]1N[C@@](Cc2ccccc2)(C(=O)OC)[C@H]2C(=O)N(C)C(=O)[C@@H]12 | -0.1 | -1.2 | . | 2.1
COc1ccc(NC(=O)c2ccc(=O)[nH]c2)cc1S(=O)(=O)N1CCOCC1 | . | -2.0 | . | -1.1
O=C(CCCc1ccccc1)NC12CC3CC(CC(C3)C1)C2 | 1.0 | -1.9 | . | 3.6
Cc1ccc2nc(/C(C#N)=C\c3cc(O)ccc3[N+](=O)[O-])[nH]c2c1 | 1.4 | -2.4 | -16.2 | 3.1

Source: PubChem BioAssay
